This is an account of results in article PMC9324959 (Angewandte Chemie (International Ed. in English), 2022).

System in the first data set: not listed separately
In words: Cytotoxicity assay. The data set is classed as cell-based. The following applies: human, HeLa cells. The gist of the method: (§1)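 Where cells were clearly affected but the curve could not be fitted, the value was flagged. "n/a" marks no effect under the conditions tested.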
What is called IC50 is the concentration at which inhibition is half-maximal. Read a high IC50 as weaker potency. In turn, `CC(=O)Nc1ccc(-c2csc(Nc3ccccc3)n2)cc1` [Compound 4] yielded an IC50 at 72 h of 48 µM.

On to `CC(=O)Nc1ccc(-c2csc(Nc3ccccc3F)n2)cc1` [Compound 8], for which the IC50 at 72 h was > 80 µM. On to `CC(=O)Nc1ccc(-c2csc(Nc3ccc(F)cc3)n2)cc1` [Compound 10], for which the IC50 at 72 h was > 80 µM. In the case of `CCC(=O)Nc1ccc(-c2csc(Nc3cccc(F)c3)n2)cc1` [Compound 11, N-[4-[2-(3-fluoroanilino)thiazol-4-yl]phenyl]propanamide], the concentration for half-maximal inhibition (IC50) at 72 h amounted to 38 µM. Turning to `CC(C)C(=O)Nc1ccc(-c2csc(Nc3cccc(F)c3)n2)cc1` [Compound 12], inhibition was half-maximal at 34 µM (IC50 at 72 h). On the same count and under the same terms, next, `O=C(Nc1ccc(-c2csc(Nc3cccc(F)c3)n2)cc1)C1CC1` [Compound 13]: 38 µM; `CC(=O)Nc1ccc(-c2csc(Nc3ccccc3C)n2)cc1` [Compound 14]: 59 µM. Take `CC(=O)Nc1ccc(-c2csc(Nc3cccc(C)c3)n2)cc1` [Compound 15]: it took 37 µM to reach half-maximal inhibition (IC50 at 72 h).

In turn, `CC(=O)Nc1ccc(-c2csc(Nc3ccccc3C(F)(F)F)n2)cc1` [Compound 17] returned a concentration for half-maximal inhibition (IC50) at 72 h of 71 µM.

In turn, `CC(=O)Nc1ccc(-c2csc(Nc3cccc(Cl)c3)n2)cc1` [Compound 20] yielded an IC50 at 72 h of 19 µM. In the case of `CC(=O)Nc1ccc(-c2csc(Nc3cccc(O)c3)n2)cc1` [Compound 21], the IC50 at 72 h came to 50 µM. In turn, `COc1cccc(Nc2nc(-c3ccc(NC(C)=O)cc3)cs2)c1` [Compound 22] came in with a 50% inhibitory concentration (IC50) at 72 h of 43 µM.

The subject of another data set is HeLa cells. Description: Cytotoxicity assay. The class given is cell-based. To be noted: under the conditions used. Put shortly:
as §1
Take `CC(=O)Nc1ccc(-c2csc(NC(=O)c3ccccc3)n2)cc1` [Compound 6]: the “cytotoxicity (in words)” value is reported as “not cytotoxic”. For `CC(=O)Nc1ccc(-c2csc(Nc3ccc(C(F)(F)F)cc3)n2)cc1` [Compound 19], the “cytotoxicity (in words)” value is “abrogated activity”.
